Source: PubChem (The Scripps Research Institute Molecular Screening Center)
TAAR1 antagonist = human TAAR1 antagonism; CHO RD-HGA16 TAAR1, Fluo-8 calcium fluorescence, antagonist; inhibition, % at 3 µM; 1.5% of 360,000 active;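 active means inhibition above a per-plate cutoff, the mean inhibition of test compounds on that plate plus 3 SD, cut at about 49% in these data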;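 further: 0% = DMSO plus EC80 beta-PEA response and 100% = DMSO alone without agonist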
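Assay system: RD-HGA16 CHO cells with stable hTAAR1 and Gα16 / Reagent: EC80 β-phenethylamine stimulus / Doses: 3 µM, single point / Timing: dye loading 75 min at 37 °C, then 30 min room temperature / Measured by: Fluo-8 intracellular calcium dye fluorescence, real-time kinetic reads / Controls: vehicle wells and EC80 agonist wells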
OX1R antag-1 = OX1R (human) antagonism; O43613; OX1R-expressing cells, FRET antagonist read-out; inhibition, % at 6.6 µM; 1.8% of 330,000 active; AID 485270; in the data active means inhibition mostly above about 38%, no sharp cut-off; inactive means mostly below about 40%;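 further: 0% = agonist challenge alone and 100% = reference antagonist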
Target sequence (O43613 whole entry, looked up): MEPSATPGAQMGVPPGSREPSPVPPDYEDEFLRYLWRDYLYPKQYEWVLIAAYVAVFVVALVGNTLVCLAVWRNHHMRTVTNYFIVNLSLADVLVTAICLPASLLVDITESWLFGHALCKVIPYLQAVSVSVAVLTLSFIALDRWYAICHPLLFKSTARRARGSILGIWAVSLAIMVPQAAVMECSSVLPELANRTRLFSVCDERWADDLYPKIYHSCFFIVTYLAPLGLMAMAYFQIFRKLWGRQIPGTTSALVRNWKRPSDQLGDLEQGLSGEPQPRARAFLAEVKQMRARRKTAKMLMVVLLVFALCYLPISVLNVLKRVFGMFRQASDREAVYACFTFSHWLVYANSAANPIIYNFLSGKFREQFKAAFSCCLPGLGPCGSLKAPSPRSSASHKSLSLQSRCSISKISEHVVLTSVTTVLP
TAAR1 agonist = agonists of human TAAR1. CHO RD-HGA16 TAAR1, Fluo-8 calcium fluorescence; vehicle wells 0%, saturating PEA agonist 100%. Q96RJ0. 0.99% of 360,000 active. activation, % at 3 µM;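 active means activation above the mean activation of all test compounds in the run plus 3 SD, cut at about 38% in these data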
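Test system: RD-HGA16 (CHO) cells co-expressing Gα16 and hTAAR1; dosing: one-point dosing at 3 µM (nominal); timing: 17-24 h seeding, 75 min 37 °C dye, 30 min RT; signal: kinetic Fluo-8 calcium fluorescence; read-out basis: % activation relative to PEA EC100 response; controls: DMSO and PEA EC100; replicates: n 1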
CHO parental Ca = counter-screen for OX1R antagonists: effect in parental CHO cells; parental CHO-K1, ATP-induced calcium, Fluo-8 fluorescence; inhibition, % at 5.6 µM; 0.63% of 330,000 active;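 active means inhibition above that plate's mean sample inhibition plus 3 SD, cut at about 26% in these data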;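 further: 0% = ATP-challenged DMSO wells and 100% = DMSO wells without ATP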
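Measured by: calcium-sensitive Fluo-8 fluorescence / Test system: CHO parental line / Controls: ATP-challenged DMSO wells low, unchallenged DMSO wells high / Measure: % inhibition / Compound: single nominal dose of 5.6 µM per compound / Replicates: single well per compound, no replicates / Reagent: ATP as calcium-mobilizing challenge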
OX1R antag-2 = blocks the human orexin 1 receptor | CHO/OX1R cells, Fluo-8 calcium fluorescence, orexin A | O43613 | inhibition, % at 5 µM | 0.43% of 330,000 active | AID 434989;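 active means inhibition above its plate's threshold, mean inhibition of all tested compounds on the plate plus 3 SD, cut at about 37% in these data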;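 further: 0% = orexin A challenge wells and 100% = SB-334867-A antagonist wells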
The depositor's hits bear a star; . = not tested or not shown; + = active, no number. Compounds with a hit are over-represented: about 3.9% of the library has one in this group of screens.

SMILES	TAAR1 antagonist	OX1R antag-1	TAAR1 agonist	CHO parental Ca	OX1R antag-2
CC(NCC(O)COC1CCC(C(C)(C)C)CC1)c1ccccc1 (stereo not given)	0.9	6.1	44.2*	20.7	-29.0
Cc1cc(Br)ccc1NC(=O)c1sc2ncnc(N3CCN(c4ccccn4)CC3)c2c1C	-3.2	-1.8	0.0	-16.4	-11.5
O=C(Nc1ccc(NC(=O)c2cc3ccccc3o2)cc1)c1ccc2c(c1)OCCO2	-13.3	13.8	4.4	16.6	-20.3
Cc1c(N=N/C(C(=O)Nc2ccccc2)=C(/O)c2ccccc2)c(=O)n(-c2ccccc2)n1C	11.9	28.1	4.7	-16.6	-10.4
CC(=O)c1ccc(NC(=O)Nc2ccc(Cl)cc2)cc1	-0.1	26.9	42.4*	-6.0	33.5
CC1=C(C(=O)N(C(C)C)C(C)C)CC(CC(=O)NC(c2ccccc2)c2ccccc2)C(=O)N1CCCN1CCCC1=O (stereo not given)	-18.3	.	1.3	.	.
COc1cc(-c2coc3c(C(=O)NCc4ccc(OC)c(OC)c4)cccc23)ccc1O	65.7*	.	12.0	.	.
COC(=O)[C@]12CCCCC=C1N(CCc1ccc(OC)c(OC)c1)C(=O)[C@H](CC(=O)NCc1ccc(OC)c(OC)c1)C2	-6.3	.	5.5	.	.
COCCCNC1=C(Cl)C(=O)c2ccccc2C1=O	-18.6	56.2*	3.5	-6.6	-1.2
Cc1ccc(SCc2c(C(=O)N/N=C/c3ccncc3)nnn2-c2nonc2N)cc1	49.6*	-4.2	12.5	-7.2	-10.9
O=C(O)CN1C(=O)/C(=C\c2cc([N+](=O)[O-])ccc2OCc2ccccc2Cl)SC1=S	-0.6	10.6	0.5	-8.2	-16.0
O=C(Nc1cccc2ccccc12)c1ccc([N+](=O)[O-])o1	-3.1	29.3	-0.8	-7.3	-11.1
COC(=O)c1ccc(N)cc1O	-8.7	8.8	8.8	-3.8	12.5
COC(=O)c1sc(NC(=O)COc2cccc(C)c2)nc1C	-3.2	69.2*	-0.6	-6.4	-13.4
CN(Cc1nc2ccccc2c(=O)[nH]1)C(=O)c1cccc(S(=O)(=O)N2CCCC2)c1	3.1	3.2	0.1	-13.9	-23.9
Cn1c(-c2ccc(F)cc2)cnc1NCc1cccc([N+](=O)[O-])c1	4.9	15.7	5.0	-7.1	-19.1
Cc1ccc2ccccc2c1C(O)c1ncc(-c2ccccc2Cl)[nH]1 (stereo not given)	-15.3	.	4.3	.	.
Cc1cc(N2CCCC2)nc2ccccc12	6.5	6.6	1.0	-5.0	-7.0
O=S(=O)(c1ccc(C(F)(F)F)cc1)N1CCCc2nc(-c3ccc(Br)cc3)ccc21	-26.1	.	-0.1	.	.
Cc1cc(NC(=O)Nc2ccccc2F)ccc1Br	66.3*	41.4	13.8	25.9	12.6
CCOC(=O)C1=C(CCc2ccccc2)NC(=O)NC1c1cccc([N+](=O)[O-])c1 (stereo not given)	42.1	26.1	7.5	-10.8	-9.6
OC(c1ccc(F)cc1)c1nc(-c2cc3ccccc3o2)cs1 (stereo not given)	75.2*	.	45.2*	.	.
COC(=O)c1[nH]c2ccccc2c1NC(=O)CNC1CCCCC1	60.6*	22.9	21.3	-19.2	-34.1
Nn1cnnc1N/N=C/c1ccc(Cl)c([N+](=O)[O-])c1	12.5	61.1*	4.9	-25.7	-9.3
CCOC(=O)c1csc(-c2sccc2Br)n1	-52.3	44.9*	3.5	-8.4	-11.4
SMILES	TAAR1 antagonist	OX1R antag-1	TAAR1 agonist	CHO parental Ca	OX1R antag-2
Cc1cc(Cl)ccc1NC(=S)NCc1ccc(S(N)(=O)=O)cc1	20.2	12.9	4.4	9.7	0.7
O=C(C1CCCN(c2ncnc3c2nc2n3CCCCC2)C1)N1CCN(c2cccc(Cl)c2)CC1 (stereo not given)	87.8*	3.2	40.4*	-43.7	-18.6
CCOc1ccc(OCCNC(=O)c2cc(C3CC3)nc3c2cnn3C(C)C)cc1	60.3*	.	2.1	.	.
CCc1nc(N2CCN(C(=O)c3ccco3)CC2)c2oc3ccccc3c2n1	19.9	50.7*	8.6	-24.7	-10.1
Cc1ccc(-c2nn(-c3ccccc3)cc2/C=C/C(=O)OCC(=O)NC2CC2)o1	32.5	46.3	16.8	83.2*	76.8*
COc1ccccc1NC(=O)c1ccc([N+](=O)[O-])o1	-8.1	38.2	-1.2	-4.7	-6.1
CSc1nc(SCc2ccccc2)[nH]c(=O)n1	-38.5	.	5.8	.	.
CC(C)n1c(NCCc2ccccc2)nc2c1c(=O)n(C)c(=O)n2C	24.7	26.7	18.9	38.9*	6.9
COc1ccc(-c2ccc3c(c2)S(=O)(=O)c2cccc(C(=O)NC[C@@H]4CCCO4)c2C3=O)cc1OC	57.4*	37.4*	21.2	-13.3	8.5
C=CCn1c2ccccc2c2nnc(SCCCn3c(=O)[nH]c4ccccc43)nc21	56.0*	.	9.8	.	.
Cc1ccc(/C=N/Nc2nncn2N)cc1	9.4	43.3*	-1.8	-4.3	1.1
O=C(Nc1cc(C(F)(F)F)cc(C(F)(F)F)c1)[C@H]1O[C@@H](n2ccc(=O)[nH]c2=O)[C@H](O)[C@@H]1O	-7.6	.	1.3	.	.
CCCCN1C(=O)C2(NNc3ccccc3O2)c2ccccc21 (stereo not given)	21.3	3.0	10.5	31.3	36.9*
O=C(CCC(=O)Nc1ccccc1)NNC(=O)CCc1ccccc1	17.4	18.0	6.5	0.9	-14.1
O=C(Oc1ccccc1)c1ccccc1OS(=O)(=O)c1ccccc1	13.3	41.2	0.0	65.1*	61.4*
CC(C)(C)OC(=O)N1CCC[C@@H]1C(=O)N1CCC[C@H]1C(=O)NCc1ccccc1	-15.1	.	1.0	.	.
CC1CC(=O)NN=C1c1ccc(NCCO)c([N+](=O)[O-])c1 (stereo not given)	-0.5	59.4*	6.5	-11.4	4.3
O=C(c1ccoc1)N1CCN(c2cc(-c3cccnc3)nc3cc(-c4cccc(Cl)c4)nn23)CC1	41.4	.	4.7	.	.
COC(=O)c1sc(-c2ccc(C(C)(C)C)cc2)cc1NC(=O)CSCC(=O)O	49.0*	20.2	5.1	2.5	9.2
O=c1c2ccc(F)cc2sn1-c1ccccc1	7.8	.	49.3*	.	.
CN(C)c1ccc(NC(=O)CSc2nnc(-c3cccs3)n2Cc2ccco2)cc1	6.7	47.0*	2.1	-18.4	35.0
CCOC1=C2CN(S(=O)(=O)c3ccc(C)cc3)[C@@H](c3ccc(CC)cc3)C[C@H]2[C@H]2C(=O)N(c3ccccc3)C(=O)[C@H]2C1	-24.2	.	1.4	.	.
CC(C)C1C(=O)N(Cc2cn(Cc3ccco3)nn2)CCS(=O)(=O)N1Cc1ccc(-c2ccc(F)cc2)cc1 (stereo not given)	-25.0	.	1.2	.	.
CC(C)C(=O)Nc1nnc(CSCc2ccccc2F)s1	-12.2	9.2	16.1	-2.9	-8.2
CC1(C(=O)Nc2ccc3c(c2)OCCO3)CN(S(C)(=O)=O)CC(=O)N1CCCn1ccnc1 (stereo not given)	-14.3	.	1.3	.	.
